Experimental data gathered from unrelated publications.
Compare with care: the assays were run in different laboratories.
Target: 5-hydroxytryptamine receptor 1A (HTR1A, Homo sapiens, UniProt P08908)
One construct used (P08908 1-422): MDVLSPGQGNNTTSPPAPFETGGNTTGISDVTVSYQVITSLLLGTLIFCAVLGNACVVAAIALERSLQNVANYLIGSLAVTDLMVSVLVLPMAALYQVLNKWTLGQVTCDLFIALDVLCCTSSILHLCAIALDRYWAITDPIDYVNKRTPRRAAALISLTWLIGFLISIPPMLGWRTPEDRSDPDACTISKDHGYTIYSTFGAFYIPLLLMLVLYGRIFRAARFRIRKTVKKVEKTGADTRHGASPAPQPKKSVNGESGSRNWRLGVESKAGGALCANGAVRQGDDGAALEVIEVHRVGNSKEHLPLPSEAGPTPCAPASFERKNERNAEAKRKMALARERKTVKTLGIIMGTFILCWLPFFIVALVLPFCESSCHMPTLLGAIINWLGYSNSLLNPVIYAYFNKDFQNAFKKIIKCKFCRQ

SMILES	effect on	action	method	cells	concentration	measurement	result
COCc1c(-c2cc3cc(C)cc(OC)c3s2)c2c(N)ncnn2c1CN1CCNC(=O)C1	ligand displacement	–	radioligand	–	10 µM	inhibition	8%
CCNCCc1c[nH]c2ccc(OC)cc12	calcium signal	agonist	–	–	–	Emax	~70%
CN(C)C(=O)N[C@H]1CC[C@H](CCN2CCN(c3cccc(Cl)c3Cl)CC2)CC1	cAMP	agonist	TR-FRET	CHO	–	Emax	95%
COCCc1ccc(-c2c(C)nc3c(N4CCOCC4)ccnn23)cn1	ligand displacement	–	–	–	10 µM	inhibition	22.9%
Clc1ccc2c(C3CCN(CCc4c[nH]c5ccccc45)CC3)c[nH]c2c1	ligand displacement	–	radioligand	–	10 µM	inhibition	99%
CNC(=O)Nc1ccc2c(c1)[C@]1(CC2)OC(=O)N(CC(=O)N(Cc2ccc(F)cc2)[C@@H](C)C(F)(F)F)C1=O	ligand displacement	–	–	–	10 µM	inhibition	4.17%
CC(C)N1CCC[C@H]1CNC(=O)c1cn(C2CCCC2)c(=O)c2c1c1ccccc1n2C	ligand displacement	–	radioligand	–	10 µM	inhibition	3%
CCN(CC)CCCC[C@H](NC(=O)[C@H](CC(C)C)NC(=O)[C@H](C)NC(=O)[C@H](Cc1ccccc1)NC(=O)c1ccc(C(C)(C)C)cc1)C(=O)N[C@@H](CO)C(=O)OC	ligand displacement	–	radioligand	–	10 µM	remaining binding	81.3%
